Series [1] can be described thus: Aqueous solubility of the compound. The format is physicochemical.
The target of series [2] is T1, Androgen receptor (Homo sapiens, UniProt P10275).
T1 sequence (P10275 whole entry): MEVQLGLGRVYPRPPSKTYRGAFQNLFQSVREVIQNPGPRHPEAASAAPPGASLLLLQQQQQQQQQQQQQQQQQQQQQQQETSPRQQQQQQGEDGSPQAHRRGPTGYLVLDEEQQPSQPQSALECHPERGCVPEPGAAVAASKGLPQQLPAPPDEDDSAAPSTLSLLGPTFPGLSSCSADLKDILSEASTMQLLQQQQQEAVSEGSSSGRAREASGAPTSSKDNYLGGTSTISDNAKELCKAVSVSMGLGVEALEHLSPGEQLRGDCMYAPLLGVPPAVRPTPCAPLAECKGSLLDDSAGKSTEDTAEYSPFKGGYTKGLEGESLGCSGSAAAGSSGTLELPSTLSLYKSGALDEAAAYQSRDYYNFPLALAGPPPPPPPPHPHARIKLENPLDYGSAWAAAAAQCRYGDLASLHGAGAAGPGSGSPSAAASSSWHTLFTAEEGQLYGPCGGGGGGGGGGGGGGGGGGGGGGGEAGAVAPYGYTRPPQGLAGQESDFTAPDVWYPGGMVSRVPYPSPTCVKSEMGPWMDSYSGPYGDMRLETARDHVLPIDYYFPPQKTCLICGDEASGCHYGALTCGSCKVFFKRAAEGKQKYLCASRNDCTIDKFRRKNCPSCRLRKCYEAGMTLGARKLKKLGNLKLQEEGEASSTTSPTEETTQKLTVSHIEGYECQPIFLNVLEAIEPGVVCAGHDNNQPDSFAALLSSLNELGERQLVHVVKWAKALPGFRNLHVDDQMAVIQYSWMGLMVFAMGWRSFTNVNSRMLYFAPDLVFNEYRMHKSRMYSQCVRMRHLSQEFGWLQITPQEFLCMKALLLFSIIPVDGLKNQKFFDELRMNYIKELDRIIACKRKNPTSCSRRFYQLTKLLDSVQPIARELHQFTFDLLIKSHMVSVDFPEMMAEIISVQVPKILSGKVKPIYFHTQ
The series is described as follows: Agonist activity at androgen receptor expressed in C2C12 mouse cells by luciferase reporter transactivation assay. The format is functional, cell-based. (In general: In a reporter assay the amount or activity of a reporter protein is the signal.)

The target of series [3] is T1, Androgen receptor. The series is described as follows: Displacement of [3H]DHT from androgen receptor expressed in MDA-MB-453 cells. The format is cell-based. Background: In a radioligand displacement assay an active substance lowers the binding of a labelled ligand.
A further series deals with Rattus norvegicus. The experiment in a line: Stimulation of ventral prostate tissue weight in Sprague-Dawley rat at 1 mg/kg, po after 14 days. The format is functional, Prostate gland. The method in brief: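 Mature male rats were castrated two weeks before treatment. Compound was given […] once daily for two weeks, then levator ani muscle and ventral prostate were weighed. Weights are expressed as percent of a sham-operated, vehicle-treated intact control group, ±SEM.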

Series [4] is described as follows: Cmax in Sprague-Dawley rat at 10 mg/kg, po. Type of series: ADME, organism-based. Further details: dose 10 mg/kg, route oral. The following applies: in vivo.
Series [5] is described as follows: Bioavailability in Sprague-Dawley rat at 10 mg/kg, po. The conditions noted are these: in vivo. Type of series: ADME, organism-based. The method in brief: (§1)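 Rat pharmacokinetics used 5 mg/kg i.v. and 10 mg/kg p.o. dosing. Oral bioavailability (F%), half-life, oral Tmax and total body clearance were derived from plasma concentrations.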
Series [6] can be described thus: Tmax in Sprague-Dawley rat at 10 mg/kg, po. Type of series: ADME, organism-based. Further details: dose 10 mg/kg, route oral. The conditions noted are these: in vivo. The method in brief: as §1
Series [7] is described as follows: Clearance in Sprague-Dawley rat at 10 mg/kg, po and 5 mg/kg, iv. The format is ADME, organism-based. The following applies: in vivo. In short, it runs like this:
as §1

Series [8] in a line: Binding affinity to progesterone receptor. Further details: species or system Homo sapiens.
For another series, the target named is Estrogen receptor (Homo sapiens, UniProt P03372). The series is described as follows: Binding affinity to ERalpha.
Chain of Estrogen receptor (P03372 whole entry, looked up): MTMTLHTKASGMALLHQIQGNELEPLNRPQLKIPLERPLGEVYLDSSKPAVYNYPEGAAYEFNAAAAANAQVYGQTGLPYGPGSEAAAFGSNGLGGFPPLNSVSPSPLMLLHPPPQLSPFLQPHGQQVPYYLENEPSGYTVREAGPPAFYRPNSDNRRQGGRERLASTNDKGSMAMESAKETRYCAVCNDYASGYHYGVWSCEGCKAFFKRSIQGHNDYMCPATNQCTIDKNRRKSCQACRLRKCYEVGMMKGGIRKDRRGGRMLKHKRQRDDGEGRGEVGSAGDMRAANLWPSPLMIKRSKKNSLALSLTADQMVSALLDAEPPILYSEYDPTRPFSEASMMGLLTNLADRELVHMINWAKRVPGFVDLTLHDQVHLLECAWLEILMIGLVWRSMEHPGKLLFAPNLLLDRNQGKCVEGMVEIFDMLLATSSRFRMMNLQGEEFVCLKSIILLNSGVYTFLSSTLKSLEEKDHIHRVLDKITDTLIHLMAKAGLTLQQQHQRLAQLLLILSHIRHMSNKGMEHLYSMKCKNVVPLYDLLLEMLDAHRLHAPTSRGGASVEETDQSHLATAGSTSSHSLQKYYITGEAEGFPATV
Series [9] has as its target T2, Sex hormone-binding globulin (Homo sapiens, UniProt P04278).
T2 sequence (P04278 whole entry): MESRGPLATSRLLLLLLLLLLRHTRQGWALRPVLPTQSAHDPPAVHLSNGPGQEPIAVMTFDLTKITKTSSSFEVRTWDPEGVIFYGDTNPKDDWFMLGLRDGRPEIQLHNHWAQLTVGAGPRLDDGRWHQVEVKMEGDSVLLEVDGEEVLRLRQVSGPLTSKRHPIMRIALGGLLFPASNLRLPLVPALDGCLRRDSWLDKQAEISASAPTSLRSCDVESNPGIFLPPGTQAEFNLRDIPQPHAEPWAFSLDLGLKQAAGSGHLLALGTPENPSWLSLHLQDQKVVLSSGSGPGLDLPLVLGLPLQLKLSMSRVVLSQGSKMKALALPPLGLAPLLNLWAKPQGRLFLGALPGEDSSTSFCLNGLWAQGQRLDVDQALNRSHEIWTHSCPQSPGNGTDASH
The series is described as follows: Binding affinity to SHBG.

The next series has as its target T3, Aromatase (Homo sapiens, UniProt P11511).
T3 sequence (P11511 whole entry): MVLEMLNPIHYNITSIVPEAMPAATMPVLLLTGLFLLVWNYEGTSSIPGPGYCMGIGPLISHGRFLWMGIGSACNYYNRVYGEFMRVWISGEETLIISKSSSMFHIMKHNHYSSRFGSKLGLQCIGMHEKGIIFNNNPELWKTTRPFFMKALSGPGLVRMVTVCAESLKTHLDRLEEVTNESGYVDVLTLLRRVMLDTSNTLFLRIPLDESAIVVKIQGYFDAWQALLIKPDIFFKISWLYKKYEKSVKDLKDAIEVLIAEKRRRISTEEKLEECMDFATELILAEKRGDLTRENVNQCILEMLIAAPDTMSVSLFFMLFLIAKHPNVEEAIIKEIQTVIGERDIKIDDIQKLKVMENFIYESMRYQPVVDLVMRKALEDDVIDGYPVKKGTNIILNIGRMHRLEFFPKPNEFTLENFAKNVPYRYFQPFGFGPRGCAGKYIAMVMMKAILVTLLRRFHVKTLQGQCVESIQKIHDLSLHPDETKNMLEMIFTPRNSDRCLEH
The experiment in a line: Inhibition of aromatase.

For another series, the target named is Cytochrome P450 2C19 (Homo sapiens, UniProt P33261). The series is described as follows: Inhibition of CYP2C19. Type of series: ADME.
Chain of Cytochrome P450 2C19 (P33261 whole entry): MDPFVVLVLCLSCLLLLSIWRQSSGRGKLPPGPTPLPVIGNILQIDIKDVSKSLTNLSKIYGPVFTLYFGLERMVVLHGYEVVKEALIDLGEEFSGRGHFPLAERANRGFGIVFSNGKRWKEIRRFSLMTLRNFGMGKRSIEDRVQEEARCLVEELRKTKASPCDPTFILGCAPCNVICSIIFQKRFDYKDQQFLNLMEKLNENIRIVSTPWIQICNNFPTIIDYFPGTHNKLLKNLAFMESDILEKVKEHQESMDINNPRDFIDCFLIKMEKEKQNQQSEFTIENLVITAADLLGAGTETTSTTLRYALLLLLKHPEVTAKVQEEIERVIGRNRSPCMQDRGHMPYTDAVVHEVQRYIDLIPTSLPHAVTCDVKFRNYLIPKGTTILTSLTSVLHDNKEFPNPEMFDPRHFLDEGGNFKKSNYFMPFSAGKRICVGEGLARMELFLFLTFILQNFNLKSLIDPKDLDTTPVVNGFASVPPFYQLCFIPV
The target of another series is Cytochrome P450 2C9 (Homo sapiens, UniProt P11712). The experiment in a line: Inhibition of CYP2C9. Type of series: ADME.
Chain of Cytochrome P450 2C9 (P11712 whole entry): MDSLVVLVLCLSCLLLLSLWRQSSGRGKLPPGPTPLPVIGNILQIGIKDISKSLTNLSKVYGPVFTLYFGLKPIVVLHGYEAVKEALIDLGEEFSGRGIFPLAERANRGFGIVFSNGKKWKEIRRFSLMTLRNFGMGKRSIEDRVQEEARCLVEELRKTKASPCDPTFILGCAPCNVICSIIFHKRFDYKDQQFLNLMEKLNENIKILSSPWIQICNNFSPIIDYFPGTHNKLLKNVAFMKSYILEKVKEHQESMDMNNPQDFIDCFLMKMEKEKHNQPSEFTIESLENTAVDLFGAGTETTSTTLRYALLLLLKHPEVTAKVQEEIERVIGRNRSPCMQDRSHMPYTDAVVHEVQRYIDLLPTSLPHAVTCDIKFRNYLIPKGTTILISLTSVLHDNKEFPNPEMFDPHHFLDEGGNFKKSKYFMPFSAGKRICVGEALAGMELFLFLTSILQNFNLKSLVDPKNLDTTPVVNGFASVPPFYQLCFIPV
A further series has as its target Cytochrome P450 3A4 (Homo sapiens, UniProt P08684). The experiment in a line: Inhibition of CYP3A4. Type of series: ADME.
The target in another series is hERG (Homo sapiens, UniProt Q12809). The series is described as follows: Inhibition of hERG at 30 uM by patch clamp method. Type of series: toxicity. On the technique in general: hERG is a cardiac potassium channel; its block is linked to QT prolongation.
Chain of hERG (Q12809 whole entry): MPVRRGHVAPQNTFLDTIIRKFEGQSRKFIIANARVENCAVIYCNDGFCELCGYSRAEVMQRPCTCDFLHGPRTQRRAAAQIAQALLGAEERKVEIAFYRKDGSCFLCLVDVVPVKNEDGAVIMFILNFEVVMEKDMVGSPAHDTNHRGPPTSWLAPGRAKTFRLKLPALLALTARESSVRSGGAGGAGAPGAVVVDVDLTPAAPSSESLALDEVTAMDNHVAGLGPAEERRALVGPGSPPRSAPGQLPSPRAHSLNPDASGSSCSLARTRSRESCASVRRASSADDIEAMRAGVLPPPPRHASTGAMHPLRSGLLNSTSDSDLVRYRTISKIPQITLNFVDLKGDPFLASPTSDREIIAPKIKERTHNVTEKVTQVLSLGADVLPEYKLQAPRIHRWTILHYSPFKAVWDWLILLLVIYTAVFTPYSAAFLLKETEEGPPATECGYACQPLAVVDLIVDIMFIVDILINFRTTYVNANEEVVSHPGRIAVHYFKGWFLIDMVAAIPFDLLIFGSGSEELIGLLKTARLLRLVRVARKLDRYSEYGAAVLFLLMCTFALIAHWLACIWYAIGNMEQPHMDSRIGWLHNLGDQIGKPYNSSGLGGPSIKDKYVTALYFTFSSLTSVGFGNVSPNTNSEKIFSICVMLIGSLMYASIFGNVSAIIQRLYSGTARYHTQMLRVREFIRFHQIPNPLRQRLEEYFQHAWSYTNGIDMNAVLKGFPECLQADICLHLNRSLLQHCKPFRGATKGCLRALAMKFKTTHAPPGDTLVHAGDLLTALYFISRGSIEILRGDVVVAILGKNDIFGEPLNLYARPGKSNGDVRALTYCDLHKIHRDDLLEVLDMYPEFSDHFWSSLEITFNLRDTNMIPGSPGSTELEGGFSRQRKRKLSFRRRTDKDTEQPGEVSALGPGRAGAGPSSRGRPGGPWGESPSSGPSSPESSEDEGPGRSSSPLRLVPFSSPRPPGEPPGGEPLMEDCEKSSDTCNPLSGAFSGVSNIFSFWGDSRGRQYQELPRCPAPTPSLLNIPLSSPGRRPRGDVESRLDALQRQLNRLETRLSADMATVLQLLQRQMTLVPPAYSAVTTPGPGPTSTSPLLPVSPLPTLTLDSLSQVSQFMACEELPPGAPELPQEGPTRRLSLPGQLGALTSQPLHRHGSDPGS

Each structure is given as a SMILES string. ≈ marks a conversion by molar mass, not a printed value. Some results are limits rather than exact numbers.

A word on the solubility: it is the dissolved amount per volume that the medium holds. Higher therefore signals a readily soluble substance. What is called EC50 is the concentration giving half of the maximal effect. By Ki is commonly meant the dissociation constant of the complex between target and ligand, obtained from inhibition or displacement. Low values mean higher affinity, high ones lower affinity. For orientation: Cmax means the peak of the concentration-time curve. One may read the bioavailability as the share of a dose that reaches the circulation, judged against a reference dose that is usually intravenous. High values mean much systemic uptake, low ones little systemic uptake. By Tmax is commonly meant the time from dosing to the highest level. What is called IC50 is the concentration that gives 50% inhibition. Low values mean greater potency, high ones weaker potency. What is called inhibition is the share of the control response that was lost under treatment. A low value points to a weak effect.

Chain of Cytochrome P450 3A4 (P08684 whole entry): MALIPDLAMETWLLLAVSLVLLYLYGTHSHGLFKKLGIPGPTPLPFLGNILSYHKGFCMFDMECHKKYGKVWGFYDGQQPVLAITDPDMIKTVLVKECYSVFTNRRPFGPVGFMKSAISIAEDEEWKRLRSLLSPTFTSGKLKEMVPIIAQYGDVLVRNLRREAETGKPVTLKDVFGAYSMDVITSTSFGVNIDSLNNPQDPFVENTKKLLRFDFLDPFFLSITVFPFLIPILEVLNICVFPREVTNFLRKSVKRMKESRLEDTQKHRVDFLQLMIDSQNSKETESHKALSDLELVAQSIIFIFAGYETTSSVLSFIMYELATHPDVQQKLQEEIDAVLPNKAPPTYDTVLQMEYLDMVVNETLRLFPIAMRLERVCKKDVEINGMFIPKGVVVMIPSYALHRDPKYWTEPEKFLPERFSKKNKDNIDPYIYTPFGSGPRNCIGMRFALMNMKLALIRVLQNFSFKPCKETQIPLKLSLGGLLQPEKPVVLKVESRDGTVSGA

As for `CC[C@H]1[C@@H]2[C@@H](O)CCN2C(=O)N1c1ccc(C#N)c(Cl)c1C`, in [1], the solubility was found to be 242 µg/mL (≈ 757 µM). In addition, at Androgen receptor [2], the half-maximal effective concentration (EC50) was 0.0018 µM. The Ki at Androgen receptor [3] was 0.0009 µM; in [8] it was over 10 µM; on Estrogen receptor it was over 10 µM; in series [9] it was over 100 µM. In the series with Rattus norvegicus, this molecule came in with an Activity of 24%. Also, the highest level in [4] (Cmax) was 3.1 µM. Moreover, the bioavailability in series [5] came to 65%. The Tmax in series [6] amounted to 48 min. Besides, the clearance in series [7] turned out to be 58 mL/min/kg. Also, the IC50 against Aromatase was over 100 µM; against Cytochrome P450 2C19, 7.6 µM; against Cytochrome P450 2C9 it was over 40 µM; on Cytochrome P450 3A4 it was over 40 µM. Also, at 30 µM the inhibition on hERG was 6%.

The values above are taken from ChEMBL document CHEMBL1145402, “Discovery of potent and muscle selective androgen receptor modulators through scaffold modifications” (J Med Chem, 2007).
